ChEMBL document CHEMBL4699431, “Design and synthesis of substituted (1-(benzyl)-1H-1,2,3-triazol-4-yl)(piperazin-1-yl)methanone conjugates: study on their apoptosis inducing ability and tubulin polymerization inhibition” (RSC Med Chem, 2020)

Tests used:
Assay type in all cases: functional, cell-based
BT-474 = assay: Cytotoxicity against human BT-474 cells assessed as reduction in cell viability incubated for 48 hrs by MTT assay; conditions: BT-474, 48 h
Outline: (§1)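 Cells plated at 3000-4500 per well and treated after 24 h. DMSO stocks (20 mM) were diluted in medium to final DMSO <0.1%, twofold series […], 48 h. MTT (0.5 mg/mL) was added for 4 h, formazan dissolved in DMSO, absorbance read at 570 nm.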

HeLa = assay: Cytotoxicity against human HeLa cells assessed as reduction in cell viability incubated for 48 hrs by MTT assay; outline: as §1
MCF7 = assay: Cytotoxicity against human MCF-7 cells assessed as reduction in cell viability incubated for 48 hrs by MTT assay; conditions: MCF7, 48 h; outline: as §1
NCI-H460 = assay: Cytotoxicity against human NCI-H460 cells assessed as reduction in cell viability incubated for 48 hrs by MTT assay; conditions: NCI-H460, 48 h; outline: as §1
HaCaT = assay: Cytotoxicity against human HaCaT cells assessed as reduction in cell viability incubated for 48 hrs by MTT assay; outline: as §1

Row | Compound | IC50 (BT-474) [µM] | IC50 (HeLa) [µM] | IC50 (MCF7) [µM] | IC50 (NCI-H460) [µM] | IC50 (HaCaT) [µM]
1 | O=C(c1cn(Cc2ccccc2)nn1)N1CCN(S(=O)(=O)c2ccccc2)CC1 | > 30 | > 30 | > 30 | > 30 | > 30
2 | O=C(c1cn(Cc2ccc(F)cc2)nn1)N1CCN(S(=O)(=O)c2ccc(Br)cc2)CC1 | > 30 | > 30 | > 30 | > 30 | > 30
3 | COc1cccc(Cn2cc(C(=O)N3CCN(S(=O)(=O)c4ccc(C(C)(C)C)cc4)CC3)nn2)c1 | > 30 | > 30 | > 30 | > 30 | > 30
4 | O=C(c1cn(Cc2ccc(I)cc2)nn1)N1CCN(S(=O)(=O)c2ccc(Br)cc2)CC1 | 2.33 | 6.52 | 2.73 | 3.55 | 2.48
5 | O=C(c1cn(Cc2cccc(Oc3ccccc3)c2)nn1)N1CCN(S(=O)(=O)c2ccccc2)CC1 | > 30 | > 30 | > 30 | > 30 | > 30
6 | O=C(c1cn(Cc2ccccc2)nn1)N1CCN(S(=O)(=O)c2ccc(Br)cc2)CC1 | > 30 | > 30 | > 30 | > 30 | > 30
7 | O=C(c1cn(Cc2ccc(I)cc2)nn1)N1CCN(S(=O)(=O)c2ccccc2)CC1 | > 30 | > 30 | > 30 | > 30 | > 30
8 | COc1ccc(S(=O)(=O)N2CCN(C(=O)c3cn(Cc4ccc(I)cc4)nn3)CC2)cc1 | > 30 | > 30 | > 30 | > 30 | > 30
9 | Cc1ccc(S(=O)(=O)N2CCN(C(=O)c3cn(Cc4ccccc4)nn3)CC2)cc1 | > 30 | > 30 | > 30 | > 30 | > 30
10 | COc1ccc(S(=O)(=O)N2CCN(C(=O)c3cn(Cc4ccccc4)nn3)CC2)cc1 | > 30 | > 30 | > 30 | > 30 | > 30
11 | CC(C)(C)c1ccc(S(=O)(=O)N2CCN(C(=O)c3cn(Cc4cccc(Oc5ccccc5)c4)nn3)CC2)cc1 | 3.89 | 3.7 | 3.28 | 5.05 | 4.34
12 | O=C(c1cn(Cc2ccc(I)cc2)nn1)N1CCN(S(=O)(=O)c2ccc(Cl)cc2)CC1 | 4.96 | 5.74 | 1.34 | 2.25 | 2.22
13 | COc1cccc(Cn2cc(C(=O)N3CCN(S(=O)(=O)c4ccc(Cl)cc4)CC3)nn2)c1 | > 30 | > 30 | > 30 | > 30 | > 30
14 | Cc1ccc(S(=O)(=O)N2CCN(C(=O)c3cn(Cc4cccc(Oc5ccccc5)c4)nn3)CC2)cc1 | > 30 | > 30 | > 30 | > 30 | > 30
15 | O=C(c1cn(Cc2ccc(F)cc2)nn1)N1CCN(S(=O)(=O)c2ccccc2)CC1 | > 30 | > 30 | > 30 | > 30 | > 30
16 | CC(C)(C)c1ccc(S(=O)(=O)N2CCN(C(=O)c3cn(Cc4ccc(F)cc4)nn3)CC2)cc1 | > 30 | > 30 | > 30 | > 30 | > 30
17 | COc1ccc(S(=O)(=O)N2CCN(C(=O)c3cn(Cc4cccc(OC)c4)nn3)CC2)cc1 | > 30 | > 30 | > 30 | > 30 | > 30
18 | COc1cccc(Cn2cc(C(=O)N3CCN(S(=O)(=O)c4ccc(Br)cc4)CC3)nn2)c1 | > 30 | > 30 | > 30 | > 30 | > 30
19 | CC(C)(C)c1ccc(S(=O)(=O)N2CCN(C(=O)c3cn(Cc4ccc(I)cc4)nn3)CC2)cc1 | 1.21 | 3.58 | 3.06 | 1.42 | 2.06
20 | COc1ccc(S(=O)(=O)N2CCN(C(=O)c3cn(Cc4cccc(Oc5ccccc5)c4)nn3)CC2)cc1 | 5.13 | 3.72 | 2.2 | 8.2 | 2.59
21 | CC(C)(C)c1ccc(S(=O)(=O)N2CCN(C(=O)c3cn(Cc4ccccc4)nn3)CC2)cc1 | > 30 | > 30 | > 30 | > 30 | > 30
22 | Cc1ccc(S(=O)(=O)N2CCN(C(=O)c3cn(Cc4ccc(I)cc4)nn3)CC2)cc1 | > 30 | > 30 | > 30 | > 30 | > 30
23 | COC(=O)Nc1nc2cc(C(=O)c3cccs3)ccc2[nH]1 [NOCODAZOLE] | 0.87 | – | 1.76 | 2.29 | 1.19
24 | COc1cccc(Cn2cc(C(=O)N3CCN(S(=O)(=O)c4ccccc4)CC3)nn2)c1 | > 30 | > 30 | > 30 | > 30 | > 30
25 | O=C(c1cn(Cc2ccccc2)nn1)N1CCN(S(=O)(=O)c2ccc(Cl)cc2)CC1 | > 30 | > 30 | > 30 | > 30 | > 30
26 | O=C(c1cn(Cc2ccc(F)cc2)nn1)N1CCN(S(=O)(=O)c2ccc(Cl)cc2)CC1 | > 30 | > 30 | > 30 | > 30 | > 30
27 | Cc1ccc(S(=O)(=O)N2CCN(C(=O)c3cn(Cc4ccc(F)cc4)nn3)CC2)cc1 | > 30 | > 30 | > 30 | > 30 | > 30
28 | COc1ccc(S(=O)(=O)N2CCN(C(=O)c3cn(Cc4ccc(F)cc4)nn3)CC2)cc1 | > 30 | > 30 | > 30 | > 30 | > 30
29 | O=C(c1cn(Cc2cccc(Oc3ccccc3)c2)nn1)N1CCN(S(=O)(=O)c2ccc(Cl)cc2)CC1 | 1.96 | 8.61 | 4.41 | 5.68 | 2.96
